Non-standard residues stand in square brackets, D forms with d. Residues, ends and D or L forms follow the SMILES beside them. Tpi = O=C(O)[C@@H]1Cc2c([nH]c3ccccc23)CN1
tested on: Mus musculus; assay: Analgesic activity in ICR mouse assessed as increase in pain threshold at 0.15 mmol/kg, po after 30 mins by tail flick method (reference value: 5.03 +/- 10.26 %); type: functional

In order of rising Activity:
1. O=C(CNC(=O)[C@@H]1Cc2c([nH]c3ccccc23)CN1)N[C@@H](Cc1ccccc1)C(=O)N[C@@H](Cc1c[nH]c2ccccc12)C(=O)O (H-[Tpi]GFW-OH)  10.36%
2. NC(=O)C[C@H](NC(=O)[C@@H]1Cc2c([nH]c3ccccc23)CN1)C(=O)N[C@@H](Cc1ccccc1)C(=O)N[C@@H](Cc1c[nH]c2ccccc12)C(=O)O (H-[Tpi]NFW-OH)  21.24%
3. C[C@@H](O)[C@H](NC(=O)[C@@H]1Cc2c([nH]c3ccccc23)CN1)C(=O)N[C@@H](Cc1ccccc1)C(=O)N[C@@H](Cc1c[nH]c2ccccc12)C(=O)O (H-[Tpi]TFW-OH)  30.75%
4. O=C(O)[C@H](Cc1c[nH]c2ccccc12)NC(=O)[C@H](Cc1ccccc1)NC(=O)[C@H](Cc1cnc[nH]1)NC(=O)[C@@H]1Cc2c([nH]c3ccccc23)CN1 (H-[Tpi]HFW-OH)  37.25%
5. CC(C)[C@H](NC(=O)[C@@H]1Cc2c([nH]c3ccccc23)CN1)C(=O)N[C@@H](Cc1ccccc1)C(=O)N[C@@H](Cc1c[nH]c2ccccc12)C(=O)O (H-[Tpi]VFW-OH)  39.47%

tested on: Mus musculus; assay: Analgesic activity in ICR mouse assessed as increase in pain threshold at 0.15 mmol/kg, po after 60 mins by tail flick method (reference value: 7.45 +/- 8.03 %); type: functional

In order of falling Activity:
1. CC(C)[C@H](NC(=O)[C@@H]1Cc2c([nH]c3ccccc23)CN1)C(=O)N[C@@H](Cc1ccccc1)C(=O)N[C@@H](Cc1c[nH]c2ccccc12)C(=O)O (H-[Tpi]VFW-OH)  45.77%
2. NC(=O)C[C@H](NC(=O)[C@@H]1Cc2c([nH]c3ccccc23)CN1)C(=O)N[C@@H](Cc1ccccc1)C(=O)N[C@@H](Cc1c[nH]c2ccccc12)C(=O)O (H-[Tpi]NFW-OH)  45.23%
3. O=C(CNC(=O)[C@@H]1Cc2c([nH]c3ccccc23)CN1)N[C@@H](Cc1ccccc1)C(=O)N[C@@H](Cc1c[nH]c2ccccc12)C(=O)O (H-[Tpi]GFW-OH)  40.78%
4. C[C@@H](O)[C@H](NC(=O)[C@@H]1Cc2c([nH]c3ccccc23)CN1)C(=O)N[C@@H](Cc1ccccc1)C(=O)N[C@@H](Cc1c[nH]c2ccccc12)C(=O)O (H-[Tpi]TFW-OH)  38.2%
5. O=C(O)[C@H](Cc1c[nH]c2ccccc12)NC(=O)[C@H](Cc1ccccc1)NC(=O)[C@H](Cc1cnc[nH]1)NC(=O)[C@@H]1Cc2c([nH]c3ccccc23)CN1 (H-[Tpi]HFW-OH)  32.19%

tested on: Mus musculus; assay: Analgesic activity in ICR mouse assessed as increase in pain threshold at 0.15 mmol/kg, po after 90 mins by tail flick method (reference value: 7.53 +/- 11.54 %); type: functional

In order of falling Activity:
1. CC(C)[C@H](NC(=O)[C@@H]1Cc2c([nH]c3ccccc23)CN1)C(=O)N[C@@H](Cc1ccccc1)C(=O)N[C@@H](Cc1c[nH]c2ccccc12)C(=O)O (H-[Tpi]VFW-OH)  47.36%
2. O=C(CNC(=O)[C@@H]1Cc2c([nH]c3ccccc23)CN1)N[C@@H](Cc1ccccc1)C(=O)N[C@@H](Cc1c[nH]c2ccccc12)C(=O)O (H-[Tpi]GFW-OH)  46.45%
3. C[C@@H](O)[C@H](NC(=O)[C@@H]1Cc2c([nH]c3ccccc23)CN1)C(=O)N[C@@H](Cc1ccccc1)C(=O)N[C@@H](Cc1c[nH]c2ccccc12)C(=O)O (H-[Tpi]TFW-OH)  40.36%
4. NC(=O)C[C@H](NC(=O)[C@@H]1Cc2c([nH]c3ccccc23)CN1)C(=O)N[C@@H](Cc1ccccc1)C(=O)N[C@@H](Cc1c[nH]c2ccccc12)C(=O)O (H-[Tpi]NFW-OH)  34.56%
5. O=C(O)[C@H](Cc1c[nH]c2ccccc12)NC(=O)[C@H](Cc1ccccc1)NC(=O)[C@H](Cc1cnc[nH]1)NC(=O)[C@@H]1Cc2c([nH]c3ccccc23)CN1 (H-[Tpi]HFW-OH)  22.23%

tested on: Mus musculus; assay: Analgesic activity in ICR mouse assessed as increase in pain threshold at 0.15 mmol/kg, po after 120 mins by tail flick method (reference value: 8.09 +/- 13.28 %); type: functional

In order of rising Activity:
1. CC(C)[C@H](NC(=O)[C@@H]1Cc2c([nH]c3ccccc23)CN1)C(=O)N[C@@H](Cc1ccccc1)C(=O)N[C@@H](Cc1c[nH]c2ccccc12)C(=O)O (H-[Tpi]VFW-OH)  35.79%
2. NC(=O)C[C@H](NC(=O)[C@@H]1Cc2c([nH]c3ccccc23)CN1)C(=O)N[C@@H](Cc1ccccc1)C(=O)N[C@@H](Cc1c[nH]c2ccccc12)C(=O)O (H-[Tpi]NFW-OH)  39.25%
3. O=C(O)[C@H](Cc1c[nH]c2ccccc12)NC(=O)[C@H](Cc1ccccc1)NC(=O)[C@H](Cc1cnc[nH]1)NC(=O)[C@@H]1Cc2c([nH]c3ccccc23)CN1 (H-[Tpi]HFW-OH)  39.38%
4. C[C@@H](O)[C@H](NC(=O)[C@@H]1Cc2c([nH]c3ccccc23)CN1)C(=O)N[C@@H](Cc1ccccc1)C(=O)N[C@@H](Cc1c[nH]c2ccccc12)C(=O)O (H-[Tpi]TFW-OH)  42.43%
5. O=C(CNC(=O)[C@@H]1Cc2c([nH]c3ccccc23)CN1)N[C@@H](Cc1ccccc1)C(=O)N[C@@H](Cc1c[nH]c2ccccc12)C(=O)O (H-[Tpi]GFW-OH)  49.09%

tested on: Mus musculus; assay: Analgesic activity in ICR mouse assessed as increase in pain threshold at 0.15 mmol/kg, po after 150 mins by tail flick method (reference value: 9.02 +/- 12.19 %); type: functional

In order of rising Activity:
1. NC(=O)C[C@H](NC(=O)[C@@H]1Cc2c([nH]c3ccccc23)CN1)C(=O)N[C@@H](Cc1ccccc1)C(=O)N[C@@H](Cc1c[nH]c2ccccc12)C(=O)O (H-[Tpi]NFW-OH)  22.12%
2. O=C(CNC(=O)[C@@H]1Cc2c([nH]c3ccccc23)CN1)N[C@@H](Cc1ccccc1)C(=O)N[C@@H](Cc1c[nH]c2ccccc12)C(=O)O (H-[Tpi]GFW-OH)  22.37%
3. C[C@@H](O)[C@H](NC(=O)[C@@H]1Cc2c([nH]c3ccccc23)CN1)C(=O)N[C@@H](Cc1ccccc1)C(=O)N[C@@H](Cc1c[nH]c2ccccc12)C(=O)O (H-[Tpi]TFW-OH)  23.19%
4. O=C(O)[C@H](Cc1c[nH]c2ccccc12)NC(=O)[C@H](Cc1ccccc1)NC(=O)[C@H](Cc1cnc[nH]1)NC(=O)[C@@H]1Cc2c([nH]c3ccccc23)CN1 (H-[Tpi]HFW-OH)  24.33%
5. CC(C)[C@H](NC(=O)[C@@H]1Cc2c([nH]c3ccccc23)CN1)C(=O)N[C@@H](Cc1ccccc1)C(=O)N[C@@H](Cc1c[nH]c2ccccc12)C(=O)O (H-[Tpi]VFW-OH)  25.88%

tested on: Mus musculus; assay: Analgesic activity in ICR mouse assessed as increase in pain threshold at 0.15 mmol/kg, po after 180 mins by tail flick method (reference value: 8.75 +/- 9.73 %); type: functional

In order of falling Activity:
1. NC(=O)C[C@H](NC(=O)[C@@H]1Cc2c([nH]c3ccccc23)CN1)C(=O)N[C@@H](Cc1ccccc1)C(=O)N[C@@H](Cc1c[nH]c2ccccc12)C(=O)O (H-[Tpi]NFW-OH)  19.45%
2. C[C@@H](O)[C@H](NC(=O)[C@@H]1Cc2c([nH]c3ccccc23)CN1)C(=O)N[C@@H](Cc1ccccc1)C(=O)N[C@@H](Cc1c[nH]c2ccccc12)C(=O)O (H-[Tpi]TFW-OH)  19.25%
3. CC(C)[C@H](NC(=O)[C@@H]1Cc2c([nH]c3ccccc23)CN1)C(=O)N[C@@H](Cc1ccccc1)C(=O)N[C@@H](Cc1c[nH]c2ccccc12)C(=O)O (H-[Tpi]VFW-OH)  16.03%
4. O=C(CNC(=O)[C@@H]1Cc2c([nH]c3ccccc23)CN1)N[C@@H](Cc1ccccc1)C(=O)N[C@@H](Cc1c[nH]c2ccccc12)C(=O)O (H-[Tpi]GFW-OH)  14.36%
5. O=C(O)[C@H](Cc1c[nH]c2ccccc12)NC(=O)[C@H](Cc1ccccc1)NC(=O)[C@H](Cc1cnc[nH]1)NC(=O)[C@@H]1Cc2c([nH]c3ccccc23)CN1 (H-[Tpi]HFW-OH)  13.29%

tested on: Mus musculus; assay: Antiinflammatory activity in ICR mouse assessed as inhibition of xylene-induced ear edema at 0.15 mmol/kg, po administered 30 mins before xylene challenge measured after 2 hrs relative to control; type: functional
How it was run: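 Male ICR mice (20 ± 2 g), randomised to test, vehicle (CMC) and aspirin (10 mg/kg oral) groups. Test agents given orally as CMC suspension. After 30 min, 0.03 mL xylene applied to both faces of the right ear, left ear as control. At 2 h mice were killed and 7 mm ear punches weighed. Edema is the right-minus-left weight, and inhibition is taken against vehicle.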

In order of rising inhibition in vivo at 150 µmol/kg:
1. O=C(CNC(=O)[C@@H]1Cc2c([nH]c3ccccc23)CN1)N[C@@H](Cc1ccccc1)C(=O)N[C@@H](Cc1c[nH]c2ccccc12)C(=O)O (H-[Tpi]GFW-OH)  37.5%
2. CC(C)[C@H](NC(=O)[C@@H]1Cc2c([nH]c3ccccc23)CN1)C(=O)N[C@@H](Cc1ccccc1)C(=O)N[C@@H](Cc1c[nH]c2ccccc12)C(=O)O (H-[Tpi]VFW-OH)  43.6%
3. C[C@@H](O)[C@H](NC(=O)[C@@H]1Cc2c([nH]c3ccccc23)CN1)C(=O)N[C@@H](Cc1ccccc1)C(=O)N[C@@H](Cc1c[nH]c2ccccc12)C(=O)O (H-[Tpi]TFW-OH)  50.6%
4. NC(=O)C[C@H](NC(=O)[C@@H]1Cc2c([nH]c3ccccc23)CN1)C(=O)N[C@@H](Cc1ccccc1)C(=O)N[C@@H](Cc1c[nH]c2ccccc12)C(=O)O (H-[Tpi]NFW-OH)  55.8%
5. O=C(O)[C@H](Cc1c[nH]c2ccccc12)NC(=O)[C@H](Cc1ccccc1)NC(=O)[C@H](Cc1cnc[nH]1)NC(=O)[C@@H]1Cc2c([nH]c3ccccc23)CN1 (H-[Tpi]HFW-OH)  57.6%

— ChEMBL document CHEMBL1781989, “Novel β-carboline-tripeptide conjugates attenuate mesenteric ischemia/reperfusion injury in the rat” (2011)
